# ROMK mod = human ROMK K+ channel modulation, primary screen; 130,000 tested, 2% active; Tet-inducible ROMK, thallium flux fluorescence; actives lie on both sides; P48048; B-score at 10 µM;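 active means signal ratio slope over the read window, or its plate-corrected B-score, at least 3 SD from the plate mean, either direction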;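 further: B-score of the F/F0 ratio slope over 7 to 12 s after thallium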
# Target sequence (P48048 whole entry, looked up): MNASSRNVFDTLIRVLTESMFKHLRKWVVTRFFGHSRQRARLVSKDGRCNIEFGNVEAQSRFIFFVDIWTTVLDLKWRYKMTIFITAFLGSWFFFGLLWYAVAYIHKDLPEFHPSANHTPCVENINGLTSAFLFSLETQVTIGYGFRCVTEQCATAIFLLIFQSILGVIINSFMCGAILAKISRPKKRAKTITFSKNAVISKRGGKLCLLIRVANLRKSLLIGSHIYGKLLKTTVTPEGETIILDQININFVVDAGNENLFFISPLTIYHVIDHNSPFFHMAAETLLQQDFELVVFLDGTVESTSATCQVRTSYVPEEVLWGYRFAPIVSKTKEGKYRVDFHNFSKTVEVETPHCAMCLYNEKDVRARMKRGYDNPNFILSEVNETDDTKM
# Calb biofilm kill = mixture kills Candida albicans biofilm cells. C. albicans biofilm persisters + clotrimazole, fluorescence viability; primary screen in compound mixtures of four per well. inhibition, % at 7.6 µM. 120,000 tested, 0.02% active. AID 1242;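 active means inhibition above 30.3% in the primary screen of four-compound pools, then above 30% when the compound was retested; inconclusive means passed the primary limit but could not be retested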;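 further: compounds exposed to preformed 24 h biofilms for 48 h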
#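 Incubation: 24 h biofilm formation, then 48 h compound exposure, 37 °C | Material: C. albicans biofilms | Buffer or medium: RPMI/MOPS medium, pH 7.0 | Measured by: 2-h Alamar Blue fluorescence, 535/590 nm excitation/emission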
# Pf gamet viab = inhibitors of late stage P. falciparum gametocyte viability | inhibition, % at 10.9 µM | AID 743093 | P. falciparum stage V gametocytes, ATP luminescence, 24 h | 150,000 tested, 0.065% active;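 active means inhibition above the mean plus 3 SD of compounds within the control limits, set per campaign, cut at about 38% in these data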
# ROMK hit retest = human ROMK channel modulation, retest confirmation; shares compounds with ROMK mod; ROMK thallium flux, fluorescence ratio; active compounds read low; normalized thallium flux (F/F0 slope) at 10 µM; 3,000 tested, 54% active; AID 1917;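 active means Flux at 10 µM at least 3 SD below or above vehicle control mean in one or both replicates; inconclusive means no clear call, values can overlap the other calls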
# Hits are given with their value; . = inactive; ? = inconclusive; / = no result given. The entries come from a sample that favours hits as a whole.
SMILES,ROMK mod,Calb biofilm kill,Pf gamet viab,ROMK hit retest
c1ccc2nc3c(cc2c1)CCCCC3,/,.,.,.
CCCCCCCCC[n+]1cccc2c3ccccc3ccc21,-5.7,/,/,0.042
N#CCC(=O)Nc1ccc(C(=O)NCc2cccc(Cl)c2)cc1,/,.,.,/
O=C(Nc1ccc(CN2CCS(=O)(=O)CC2)cc1)c1ccc(Cl)cc1,.,.,.,/
O=[N+]([O-])c1cc([N+](=O)[O-])c2c(=Nc3ccccc3)n(-c3ccccc3)n(O)c2c1,.,.,.,/
Cc1ccc(NC(=S)N2CCN(c3ccccc3F)CC2)c(C)c1,/,/,.,/
CCCCCCCn1c(=N)n(CC(=O)c2ccco2)c2ccccc21,-5.3,/,/,0.053
COC(=O)CCN(C(=O)c1ccc(N2CCCC2)c([N+](=O)[O-])c1)c1ccccn1,.,.,.,/
CCCC(c1nnnn1C(C)(C)C)N1CCN(c2ccccc2)CC1 (centres undefined),-13,.,.,.
COC(=O)[C@]1(C)N[C@H](c2ccc(-c3ccc(F)cc3)cc2)[C@@H]2C(=O)N(C)C(=O)[C@@H]21,/,/,.,/
CC(=O)c1c(N2CCN(Cc3ccccc3)CC2)nc(=S)n(Cc2ccccc2)c1C,.,.,.,/
c1ccc2c(N3CCCCCC3)nc(-c3ccncc3)nc2c1,-2.8,/,/,?
COc1ccc(-c2c(-c3cc(OC)cc(OC)c3)n(C)c3ccc(-c4ccc(N(C)C)nc4)cc23)cc1,/,/,.,/
O=C(Nc1ccc(S(=O)(=O)Nc2ncccn2)cc1)c1ccccc1Br,/,/,.,/
CC1CCCCC1NC(=O)/C(C#N)=C/c1ccc(F)c(F)c1 (centres undefined),-3,.,.,0.05
CC1CCN(CCCNC(=O)c2ccc3c(=O)n(Cc4ccc(Cl)cc4)c(=S)[nH]c3c2)CC1,-2.7,.,.,0.061
CC(C)n1c(SCC(=O)Nc2ccccc2N2CCOCC2)nc2c1c(=O)n(C)c(=O)n2C,/,.,.,/
COc1ccccc1N1CCN(C(=O)CSc2ccccc2)CC1,.,/,.,/
CC1CCCCC1NC(=O)/C(C#N)=C/c1ccc2c(c1)OCCO2 (centres undefined),.,.,/,/
N=C1S/C(=C\c2ccc(-c3cccc(Cl)c3)o2)C(=O)N1c1nccs1,/,.,.,/
O=C(/C=C/c1ccc([N+](=O)[O-])cc1)N(c1ccccn1)C1CCCCC1,5.66,.,.,.
O=C(/C=C/c1ccc([N+](=O)[O-])cc1)NCc1ccccn1,.,.,/,/
CC(NS(=O)(=O)c1ccccc1)C1CC2CCC1C2 (centres undefined),/,/,.,/
CCOc1cccc(C2C(C(=O)c3ccc(C)o3)=C(O)C(=O)N2c2nccs2)c1 (centres undefined),-5.4,/,/,0.038
CCn1c(=N)n(CC(=O)c2ccco2)c2ccccc21,/,/,.,/
SMILES,ROMK mod,Calb biofilm kill,Pf gamet viab,ROMK hit retest
COc1ccc(OCC(O)Cn2c(=N)n(CCN3CCOCC3)c3ccccc32)cc1 (centres undefined),.,/,/,/
CCCc1nc(SCC(=O)N2CCCc3ccccc32)c2c(=O)n(C)c(=O)n(C)c2n1,/,/,/,0.057
C=CCNC(=O)/C(C#N)=C/c1ccc(OS(=O)(=O)c2ccc(C)cc2)c(OC)c1,-4.6,.,/,0.042
COc1cc(C2CC(=O)Nc3cc(C)c(C)cc32)cc(OC)c1OC (centres undefined),/,.,.,/
N/C(=N\OC(=O)c1ccc(Cl)c([N+](=O)[O-])c1)c1ccccn1,-3.8,.,.,.
COc1cc(C#Cc2ccc3cc(C(C)(C)O)oc(=O)c3c2)cc(OC)c1,/,/,.,/
CC(C)CC(=O)Nc1ccccc1N1CCCC1,-6,.,.,.
CC(=O)c1ccc(NC(=O)c2ccc(CNc3c(N4CCOCC4)c(=O)c3=O)cc2)cc1,.,.,.,/
CCCCCC1=CCC/C1=N\NC(=O)c1ccc2c(c1)OCO2,.,.,.,/
CC(C)CC(=O)N(c1nnc(-c2cccnc2)s1)C1CCCC1,/,/,.,/
Cc1nn(C(C)C(=O)N/N=C/c2ccc(N(C)C)cc2)c(C)c1[N+](=O)[O-] (centres undefined),/,.,.,/
CC(C)C(C)N(Cc1cccc(C(=O)O)c1)C(=O)c1ccc2ccccc2n1 (centres undefined),/,/,.,/
Cc1ccc(C(=O)N2CCN(S(=O)(=O)c3ccccc3)CC2)cc1,2.7,.,.,?
CC(C)n1cc(CN2CCN(CCc3ccccc3)C(CCO)C2)cn1 (centres undefined),.,.,.,/
c1ccc2nc3c(cc2c1)CCCCCC3,.,/,/,/
O=C(NC1CC(=O)c2sccc21)c1ccc(Cl)cc1Cl (centres undefined),.,.,.,/
O=C1/C(=C\c2ccc(O)c(O)c2)C(c2ccccc2)=NN1c1ccccc1,-3.9,.,.,?
O=S(=O)(CCN1CCSCC1)c1ccccc1,/,.,.,/
CC(=O)Nc1ccc(/C=C(\C#N)C(=O)NC2CCCCC2)cc1,.,.,/,/
N#Cc1cccc(C(c2nnnn2CCc2ccccc2)N2CCN(C3CCCCC3)CC2)c1 (centres undefined),-3.1,/,.,0.058
C=CCn1c(C)nnc1SCC(=O)N1CCN(S(=O)(=O)c2ccccc2)CC1,/,.,.,/
CCOc1ccccc1C1C(C(=O)OC)=C(N)OC2=C1C(=O)CCC2 (centres undefined),/,/,/,.
COCCn1c(SCC(=O)N2CCCc3ccccc32)nc2ccccc2c1=O,-2.7,/,.,0.063
O=C(N/N=C\c1ccc(S(=O)(=O)O)o1)c1ccc2c(c1)OCO2,/,/,.,/
O=C(Nc1ccc(Cl)cc1)N1CCCN(Cc2ccc(F)cc2)C1,-2.74,/,/,0.0565
SMILES,ROMK mod,Calb biofilm kill,Pf gamet viab,ROMK hit retest
O=C(O)CC12CC3CC(C1)CC(n1ncc(N4CCC5(CC4)OCCO5)c(Cl)c1=O)(C3)C2,/,.,.,/
Cc1c[nH]c2cccc(OCC(O)CNC(C)(C)C)c12 (centres undefined),/,/,.,/
COc1ccc(-c2cc(C(F)(F)F)nc(N)n2)cc1,/,.,.,/
Nc1nc(-c2ccc(F)cc2)cc(C(F)(F)F)n1,.,/,/,/
Fc1cccc(NC(=S)NCCCN2CCOCC2)c1,/,/,.,/
Cc1ccc(-n2[nH]c(C)c(C=Nc3ccc(S(=O)(=O)Nc4nccs4)cc3)c2=O)cc1,/,.,/,/
COc1cccc(-c2cc(C(=O)Nc3cccnc3)no2)c1,5.9,/,/,.
Cn1cc(CN2C[C@]3(C)C[C@H]2CC(C)(C)C3)c(-c2ccc3c(c2)OCCO3)n1,.,.,/,/
CC(=O)OCC[C@H](NS(=O)(=O)OCC(Cl)(Cl)Cl)c1ccccc1,/,/,.,/
Cc1c(-n2cc(C(=O)c3cc(F)ccc3O)cc(C#N)c2=O)c(=O)n(-c2ccccc2)n1C,.,.,/,/
COC(=O)Cn1c(CN(C)Cc2ccccc2)nc2c1c(=O)n(C)c(=O)n2C,/,/,.,/
Cc1ccc(N2CC(O)Cn3c2nc2c3c(=O)[nH]c(=O)n2C)cc1 (centres undefined),/,/,.,/
Cc1nn(C)c(=O)n1N(C)c1ncc(C(F)(F)F)cc1Cl,.,.,.,/
O=C(c1ccco1)N1c2ccccc2Sc2ccccc21,/,/,.,/
Cc1ccc(NC(=O)COC(=O)C2(c3ccc(Cl)cc3)CCCC2)cc1,.,.,.,/
COc1ccc(C(=O)NCCc2nnc(SCC(=O)Nc3ccccc3)n2C)cc1,.,/,.,/
COc1ccccc1C1c2[nH]c3ccccc3c2CCN1Cc1ccc(NC(C)=O)s1 (centres undefined),/,.,.,/
C[C@H]1CN([C@@H](C)CO)C(=O)c2cccc(NC(=O)c3nc4ccccc4s3)c2O[C@H]1CN(C)C(=O)Nc1ccc(F)cc1,/,/,.,/
Cc1ccccc1N=Nc1c(C)[nH]n(-c2ccccc2)c1=O,.,.,/,/
O=C(N[C@H](C(=O)O)c1ccccc1)C1CCC(Cn2nnc3ccccc3c2=O)CC1 (some centres undefined),/,.,/,/
O=C(N1CCN(c2ccccn2)CC1)C(Cl)(Cl)Cl,.,.,/,/
CCC[N+](CC#Cc1ccccc1)(CCC)CC(=O)c1ccc(Cl)cc1,-3,.,.,0.063
COc1ccc(N/C(N)=N/c2nc(CSc3nnc(C)s3)cc(=O)[nH]2)cc1,3.9,.,.,.
CC(C)(C)[C@@H]1COC(=O)[C@H](Cc2ccc(F)cc2)C/C=C\C[C@@H](CC(=O)NCCO)C(=O)N1,/,/,.,/
